Source: ChEMBL document CHEMBL4477210, “Gramine Derivatives Targeting Ca(2+) Channels and Ser/Thr Phosphatases: A New Dual Strategy for the Treatment of Neurodegenerative Diseases” (J Med Chem, 2016)
Activity calls are given as the source filed them. The rule behind the calls is not given here.

Key:
SH-SY5Y [1] = experiment: Cytotoxicity against human SH-SY5Y cells assessed as reduction of cell viability at <10 uM incubated for 48 hrs by MTT assay; format: cell-based
How it was run: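 SH-SY5Y cells exposed to compounds for 48 h; viability read by MTT reduction (final 0.3 mg/mL, 2 h at 37 °C in the dark), formazan dissolved in DMSO, absorbance at 540 nm, expressed as % of untreated cells.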

[2] = system: Voltage-gated calcium channel; experiment: Inhibition of VGCC in human SHSY-5Y cells assessed as reduction of K+-evoked cytosolic ca2+ at 1 uM incubated for 10 mins prior to KCl addition by Fluo-4-AM probe-based fluorescence analysis; format: cell-based
How it was run: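 SH-SY5Y cells at confluence (48 h after seeding) loaded with 10 μM Fluo-4/AM plus 0.2% pluronic in Krebs–HEPES (pH 7.4) for 45 min at 37 °C, then washed. Compound at 1 μM for 10 min, then KCl 70 mM. Ex 485/em 520 nm; signal normalized to Fmax (Triton X-100) minus Fmin (MnCl2). At least six experiments versus K+ response without compound.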

Homo sapiens [3] = organism: Homo sapiens; experiment: Suppression of okadaic acid-induced inhibition of PP1/PP2A in human SHSY-5Y cells at 0.1 uM using pNPP as substrate assessed as remaining Ser/Thr phosphatase activity incubated for 30 mins in presence of tyrosine phosphatase inhibitor sodium orthovanadate by colorimetric assay (reference value: 61 +/- 3%); format: cell-based
How it was run: (§1)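 SH-SY5Y cells treated with compound at 0.1 μM plus okadaic acid 15 nM (24 h preincubation, then coincubation). Medium removed; assay buffer with pNPP (10 mM) added, 30 min at 37 °C in the dark, absorbance at 405 nm. For Ser/Thr activity, 1 mM orthovanadate added to the buffer. Expressed as % of untreated cells; at least four experiments.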

Cortical neurone [4] = experiment: Cytotoxicity against rat cortical motor neurons assessed as reduction of cell viability at 1 uM incubated for 48 hrs by MTT assay; format: cell-based
How it was run: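 Rat cortical motor neurons in neurobasal medium with 2% B-27 on poly-D-lysine, grown 8−10 days to a dense network, then exposed to compound for 48 h. Viability read by MTT (0.3 mg/mL final, 30 min, 37 °C, dark), formazan dissolved in DMSO, absorbance 540 nm, expressed as % of untreated cells.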

Homo sapiens [5] = organism: Homo sapiens; experiment: Suppression of okadaic acid-induced inhibition of PP1/PP2A in human SHSY-5Y cells at 0.1 uM using pNPP as substrate assessed as remaining total phosphatase activity incubated for 30 mins by colorimetric assay (reference value: 68 +/- 2%); format: cell-based; how it was run: as §1
SH-SY5Y [6] = experiment: Neuroprotective activity in human SH-SY5Y cells assessed as reversal of okadaic acid-induced cytotoxicity at 0.1 uM preincubated for 24 hrs followed by […] by MTT assay; format: functional
Bos taurus [7] = organism: Bos taurus; experiment: Inhibition of VGCC in bovine chromaffin cells assessed as reduction in depolarization-evoked Ca2+ current at 1 uM at -80 mV holding potential using 50 millisec depolarization pulses every 20 secs by patch clamp method; format: cell-based
[8] = system: Voltage-gated calcium channel; experiment: Inhibition of VGCC in human SHSY-5Y cells assessed as reduction of K+-evoked cytosolic ca2+ at 3 uM incubated for 10 mins prior to KCl addition by Fluo-4-AM probe-based fluorescence analysis; format: cell-based
How it was run: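 SH-SY5Y cells grown to confluence over 48 h, then loaded with 10 μM Fluo-4/AM and 0.2% pluronic acid in Krebs–HEPES (pH 7.4) for 45 min at 37 °C and washed. Compound added 10 min before depolarisation with KCl 70 mM. Fluorescence read at ex 485/em 520 nm and normalised to Fmax (Triton X-100) and Fmin (MnCl2). Inhibition taken against the K+ response without compound; ≥6 experiments.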

[9] = (§2) Neuroprotective activity in Sprague-Dawley rat hippocampal cells assessed as reversal of glutamate-induced cytotoxicity at 10 uM incubated for 4 hrs by MTT assay; format: functional, Hippocampal neurone
How it was run: (§3)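 Hippocampal slices from 2-month-old Sprague–Dawley rats stabilized 45 min at 34 °C, then coincubated 4 h with compound and glutamate 1 mM. Viability by MTT (0.3 mg/mL, 30 min), absorbance at 540 nm. Reported as % protection relative to glutamate-only slices; at least four tissue batches in quadruplicate.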

Cortical neurone [10] = experiment: Neuroprotective activity in rat cortical motor neurons assessed as reversal of veratridine-induced cytotoxicity at 0.1 uM incubated for 24 hrs followed by coincubation with veratridine for 24 hrs by MTT assay; format: functional
Bos taurus [11] = organism: Bos taurus; experiment: Inhibition of VGCC in bovine chromaffin cells assessed as potentiation of compound-induced of reduction in depolarization-evoked Ca2+ current at 1 uM at -80 mV holding potential using 50 millisec depolarization pulses every 20 secs in presence of L-type VGCC blocker nifedipine by patch clamp method; format: cell-based
Bos taurus [12] = organism: Bos taurus; experiment: Inhibition of VGCC in bovine chromaffin cells assessed as reduction in depolarization-evoked Ca2+ current at 1 uM at -80 mV holding potential using 50 millisec depolarization pulses every 20 secs in presence of […] N and P/Q type VGCC blocker omega-conotoxin MV2C by patch clamp method; format: cell-based
Hippocampal neurone = experiment: as §2; format: functional; how it was run: as §3

Row | Structure (SMILES) | Activity (SH-SY5Y [1]) | inhibition (INH) [2] | Activity (Homo sapiens [3]) | Activity (Cortical neurone [4]) | Activity (Homo sapiens [5]) | Activity (SH-SY5Y [6]) | inhibition (Bos taurus [7]) | inhibition (INH) [8] | Activity [9] | Activity (Cortical neurone [10]) | inhibition (Bos taurus [11]) | inhibition (Bos taurus [12]) | Activity (Hippocampal neurone)
1 | c1ccc2c(CN3CCCCC3)c[nH]c2c1 | Non-Toxic | 30% | 79% | Toxic | 76% | 47% | – | – | – | – | – | – | –
2 | CN(C)Cc1c[nH]c2ccccc12 [GRAMINE] | – | 25% | 76% | – | 80% | 45% | Active | – | – | – | – | – | –
3 | CN(C)Cc1cn(CCCCN2CCCCC2)c2ccc(Br)cc12 | Non-Toxic | 14% | 68% | – | 73% | 31% | – | – | – | – | – | – | –
4 | Cc1ccc2c(c1)c(CN1CCCCC1)cn2CCCCN1CCCCC1 | Non-Toxic | 4% | 70% | – | 72% | 26% | – | – | – | – | – | – | –
5 | COC(=O)C1=C(C)NC(C)=C(C(=O)OC)C1c1ccccc1[N+](=O)[O-] [NIFEDIPINE] | – | – | – | – | – | – | – | 73% | – | – | – | – | –
6 | Cc1ccc2[nH]cc(CN3CCCCC3)c2c1 | Non-Toxic | 16% | 69% | – | 71% | 38% | – | – | – | – | – | – | –
7 | ClCCCCn1cc(CN2CCCCC2)c2cc(Br)ccc21 | Non-Toxic | 57% | 62% | – | 68% | 48% | – | – | – | – | – | – | –
8 | CCCCn1cc(CN(C)C)c2cc(Br)ccc21 | Non-Toxic | 14% | 76% | – | 81% | 66% | – | – | 40% | – | – | – | –
9 | COc1ccc2[nH]cc(CCNC(C)=O)c2c1 [MELATONIN] | – | – | – | – | – | 43% | – | – | – | – | – | – | –
10 | Brc1ccc2c(c1)c(CN1CCCCC1)cn2CCCCN1CCCCC1 | Non-Toxic | 19% | 70% | Toxic | 73% | 61% | – | – | – | 0% | – | – | –
11 | CCOC(=O)CCCn1cc(CN2CCCCC2)c2cc(Br)ccc21 | Non-Toxic | 16% | 71% | – | 73% | 43% | – | – | – | – | – | – | –
12 | CN(C)Cc1cn(Cc2ccccc2)c2ccc(Br)cc12 | Non-Toxic | 38% | 78% | – | 81% | 56% | – | – | – | – | – | – | –
13 | CCCCn1cc(CN2CCCCC2)c2cc(Br)ccc21 | Non-Toxic | 63% | 79% | – | 78% | 71% | Active | – | – | – | – | – | –
14 | C#CCn1cc(CN2CCCCC2)c2cc(Br)ccc21 | Non-Toxic | 42% | 72% | – | 77% | 47% | – | – | – | – | – | – | –
15 | C#CCn1cc(CN(C)C)c2cc(C)ccc21 | Non-Toxic | 14% | 74% | – | 80% | 12% | – | – | – | – | – | – | –
16 | Brc1ccc2[nH]cc(CN3CCCCC3)c2c1 | Non-Toxic | 7% | 67% | – | 74% | 60% | – | – | – | – | – | – | –
17 | Cc1ccc2c(c1)c(CN(C)C)cn2Cc1ccccc1 | Non-Toxic | 18% | 66% | – | 73% | 44% | – | – | – | – | – | – | –
18 | CC12CC3CC(C)(C1)CC(N)(C3)C2 | – | – | 78% | – | 77% | – | – | – | – | – | – | – | –
19 | C#CCn1cc(CN2CCCCC2)c2cc(C)ccc21 | Non-Toxic | 25% | 66% | – | 71% | 42% | – | – | – | – | – | – | –
20 | Cc1ccc2c(c1)c(CN(C)C)cn2CCCCN1CCCCC1 | Non-Toxic | 16% | 68% | – | 74% | 37% | – | – | – | – | – | – | –
21 | Brc1ccc2c(c1)c(CN1CCCCC1)cn2Cc1ccccc1 | Non-Toxic | 45% | 70% | – | 79% | 54% | Active | – | – | – | – | – | –
22 | Cc1ccc2c(c1)c(CN1CCCCC1)cn2Cc1ccccc1 | Non-Toxic | 22% | 78% | – | 77% | 56% | 40% | – | – | – | Active | Active | –
23 | CCOC(=O)CCCn1cc(CN(C)C)c2cc(Br)ccc21 | Non-Toxic | 13% | 66% | – | 76% | 58% | – | – | – | – | – | – | Active
24 | CN(C)Cc1c[nH]c2ccc(Br)cc12 [BROMOGRAMINE] | Non-Toxic | 3% | 76% | – | 80% | 47% | – | – | 40% | – | – | – | –
25 | Cc1ccc2c(c1)c(CN1CCCCC1)cn2CCCCCl | Non-Toxic | 35% | 62% | – | 71% | 56% | – | – | – | – | – | – | Active
26 | C#CCn1cc(CN(C)C)c2cc(Br)ccc21 | Non-Toxic | 10% | 64% | – | 70% | 12% | – | – | – | – | – | – | –
27 | Cc1ccc2[nH]cc(CN(C)C)c2c1 | Non-Toxic | 10% | 77% | – | 79% | 59% | – | – | – | – | – | – | –
28 | CCCCn1cc(CN2CCCCC2)c2cc(C)ccc21 | Non-Toxic | 21% | 66% | – | 69% | 46% | Active | – | – | – | – | – | –
